Results from PMC12138178 (The New Phytologist, 2025).

What was measured:
MpPR10.5 protein [1] = molecular target: T1, MpPR10.5 protein (Marchantia polymorpha, UniProt A0A2R6WRE7); test: Intrinsic tryptophan fluorescence binding assay
T1 sequence (A0A2R6WRE7 1-149): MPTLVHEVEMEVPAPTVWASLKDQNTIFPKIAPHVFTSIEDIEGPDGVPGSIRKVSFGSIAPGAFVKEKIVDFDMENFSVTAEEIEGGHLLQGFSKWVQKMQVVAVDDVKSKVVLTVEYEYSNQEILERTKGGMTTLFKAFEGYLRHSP
Method in brief: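 His-SUMO-tagged PR10 protein, expressed in E. coli Rosetta-Gami 2 and purified by IMAC and size exclusion, used at 1.1 μM in 20 mM Tris pH 8.5, 200 mM NaCl. DMSO stocks of test compound at eight levels (0–20 mM or 0–4 mM) were diluted 10× in buffer and added. Incubated 5 min at 22°C. Excitation 280 nm, emission 340 nm. Six replicates; buffer controls subtracted. |ΔF|/F0 versus concentration was fitted to a one-site specific binding model to give Kd.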

MpPR10.5 protein [2] = molecular target: T1, MpPR10.5 protein; test: Naringenin chalcone oxidation assay; assay type: physicochemical; conditions: pH 7.5, 30 min
Method in brief: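 Run in 20 mM Tris pH 7.5 or 8.5 with 200 mM NaCl, either as buffer alone or with 15 μM His-SUMO-tagged PR10 protein. A blank was recorded first. Test compound was added from a 1.4 mM DMSO stock to 10 μM final. UV–Vis spectra (190–840 nm, 1 cm path) were taken every 1 min for 30 min, following the 377 and 322 nm peaks.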

Structure (SMILES) | affinity for MpPR10.5 (in words) (MpPR10.5 protein [1]) | Kd (MpPR10.5 protein [1]; Kd (dissociation constant), His-SUMO-MpPR10.5 fusion protein, 20 mM Tris pH 8.5, 200 mM NaCl, 22°C, nd = not detected) [µM] | stability under the experimental conditions (absorption peak at 322 nm) (MpPR10.5 protein [2])
O=C(CCc1ccc(O)cc1)c1c(O)cc(O)cc1O [Phloretin] | high affinity | – | –
O=C(O)/C=C/c1ccccc1 [Cinnamic acid] | very low affinity | > 119 | –
O=C1C[C@@H](c2ccc(O)cc2)Oc2cc(O)cc(O)c21 [Naringenin] | – | – | remained completely stable
O=C(O)C=Cc1ccc(O)cc1 [p-Coumaric acid] | no affinity | – | –
O=C(/C=C/c1ccc(O)cc1)c1ccc(O)cc1O [Isoliquiritigenin] | high affinity | – | –
O=C(/C=C/c1ccc(O)c(O)c1)c1ccc(O)cc1O [Butein] | high affinity | – | –
